Calls of active or inactive are those of the source. No cut-off for these calls is given here.
Legend:
A549 = test: Antiproliferative activity against human A549 cells assessed as inhibition of cell proliferation incubated for 72 hrs by CellTiter-Glo luminescent assay; format: functional, cell-based; conditions: A549, 72 h
Method in brief: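 A549 in RPMI 1640 and U-87MG in DMEM, each with 10% FCS and 1% glutamine, at 37 °C and 5% CO₂. Cells seeded at 3000/well, dosed the next day, treated 72 h. Viability read by CellTiter-Glo luminescence with DMSO-treated cells set to 100%. IC50 taken from survival curves over three independent experiments.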

[1] = Drug uptake in human hTERT-RPE1 cells assessed as drug co-localization with OSBP perinuclear region of cell incubated for 30 mins by immunofluorescence analysis; format: ADME, cell-based; conditions: tert-rpe1, 0.5 h
Method in brief: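 hTERT-RPE-1 cells incubated 30 min with compound, then fixed (4% paraformaldehyde, 0.1% glutaraldehyde, 10 min), quenched with 50 mM NH₄Cl and permeabilized in saponin 0.05%/BSA 0.2%. Immunolabeled for OSBP and TGN-46. Compound imaged directly by UV-adapted widefield fluorescence (excitation 330, emission 410 nm).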

[2] = molecular target: T1, Oxysterol-binding protein 1 (Homo sapiens) (UniProt P22059); test: Inhibition of human OSBP in human hTERT-RPE1 cells co-transfected with GFP-P4MSidM and TagBFP-betaGalT1 assessed as increase in PI4P at TGN by measuring GFP-P4M fluorescence and measured after 50 mins by immunofluorescence analysis; format: cell-based
T1 sequence (whole entry): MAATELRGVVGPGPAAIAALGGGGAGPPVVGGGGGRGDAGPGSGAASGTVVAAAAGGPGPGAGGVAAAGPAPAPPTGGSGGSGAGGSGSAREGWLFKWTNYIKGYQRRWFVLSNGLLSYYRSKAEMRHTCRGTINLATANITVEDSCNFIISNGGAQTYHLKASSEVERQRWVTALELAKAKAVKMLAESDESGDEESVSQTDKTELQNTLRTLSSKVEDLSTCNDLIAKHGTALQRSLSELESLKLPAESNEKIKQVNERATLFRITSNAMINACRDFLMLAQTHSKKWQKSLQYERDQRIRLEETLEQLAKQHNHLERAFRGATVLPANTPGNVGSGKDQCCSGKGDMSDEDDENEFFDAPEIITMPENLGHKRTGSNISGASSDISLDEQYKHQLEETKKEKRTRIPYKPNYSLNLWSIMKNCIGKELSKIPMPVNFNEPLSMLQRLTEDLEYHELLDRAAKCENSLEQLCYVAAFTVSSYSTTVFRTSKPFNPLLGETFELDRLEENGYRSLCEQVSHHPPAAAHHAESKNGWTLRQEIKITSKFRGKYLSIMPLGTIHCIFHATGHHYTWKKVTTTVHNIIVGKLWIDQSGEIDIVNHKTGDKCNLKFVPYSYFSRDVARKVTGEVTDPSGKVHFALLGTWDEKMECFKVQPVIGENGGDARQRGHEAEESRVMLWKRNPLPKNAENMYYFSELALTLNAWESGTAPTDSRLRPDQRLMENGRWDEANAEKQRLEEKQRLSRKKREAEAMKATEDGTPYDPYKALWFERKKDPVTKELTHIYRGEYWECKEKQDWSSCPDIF
Method in brief: (§1)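 hTERT-RPE-1 cells electroporated with GFP-P4M^SidM (PI4P probe) and TagBFP-βGalT1, plated 18-24 h. Timelapse confocal imaging at 37 °C after compound addition, with P4M-GFP intensity at the TGN tracked over time and compared before and 50 min after addition. Mean of 4 to 6 independent experiments ± SEM.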

[3] = molecular target: T1, Oxysterol-binding protein 1 (Homo sapiens); test: Inhibition of human OSBP in human hTERT-RPE1 cells co-transfected with GFP-P4MSidM and TagBFP-betaGalT1 assessed as half life for inhibition of PI4P transfer by OBSP by immunofluorescence analysis; format: cell-based; method in brief: as §1
[4] = molecular target: T1, Oxysterol-binding protein 1 (Homo sapiens); test: Inhibition of human OSBP in human hTERT-RPE1 cells assessed as increase in OSBP recruitment at TGN and measured after 10 mins by confocal microscopy; format: cell-based
mTORC2 (Homo sapiens) = mTORC2 (Homo sapiens) (UniProt P42345+Q6R327+Q9BVC4+Q9BPZ7); test: Inhibition of mTORC2 signalling in human U-87 MG cells assessed as decrease in AKT phosphorylation at S473 residue at 0.05 to 1 uM incubated for 48 hrs by Western blot analysis; format: cell-based
Method in brief: (§2)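 U-87 MG cells cultured two days, then exposed 48 h to increasing doses. Lysed in RIPA with protease inhibitors; 5 µg protein run on 4-20% SDS gels and transferred to PVDF. Probed for phospho/total AKT, S6, S6K, P62 and LC3, detected by ECL. Band intensities normalized to β-actin.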

U-87 MG [5] = test: Induction of autophagy in human U-87 MG cells assessed as decrease in LC3I expression at 0.05 to 1 uM incubated for 48 hrs by Western blot analysis; format: functional, cell-based; conditions: U-87MG ATCC; method in brief: as §2
U-87 MG [6] = test: Induction of autophagy in human U-87 MG cells assessed as increase in LC3II expression at 0.05 to 1 uM incubated for 48 hrs by Western blot analysis; format: functional, cell-based; conditions: U-87MG ATCC; method in brief: as §2
[7] = Metabolic stability in mouse plasma assessed as compound remaining at 5 uM and measured after 120 mins by UPLC-MS/MS analysis; format: ADME, cell-free; conditions: read-out: Stability
Method in brief: (§3)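 Male mouse plasma at 37 °C with compound added from a 5 µM solution […]. Sampled at 0, 15, 30, 45, 60 and 120 min, quenched with acetonitrile and read by LC-MS/MS (MRM) in duplicate. Procaine positive control. Remaining % and t1/2 derived from MRM area relative to t = 0.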

[8] = Metabolic stability in mouse plasma assessed as half life at 5 uM and measured upto 120 mins by UPLC-MS/MS analysis; format: ADME, cell-free; method in brief: as §3
[9] = Toxicity in immunodeficient mouse assessed as clinical symptoms at 100 mg/kg,ip QD for 5 days; format: organism-based; conditions: in vivo, 120 h, time 5 day
[10] = Toxicity in immunodeficient nude mouse model xenografted with high alert medicated patient derived human GBM1 cells assessed as body weight change at 50 mg/kg,ip QD for 17 days; format: organism-based; conditions: in vivo, 408 h, time 17 day
Method in brief: (§4)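 Female athymic nude mice bearing subcutaneous GBM1-HAM PDX fragments (20 mm³); treatment began day 11 post-implant at tumour volumes 75-196 mm³, 10 per group. Compound i.p. daily in cyclodextrin vehicle (17 days alone, 27 days in combination); temozolomide 42 mg/kg p.o. daily for 5 days in PBS/glucose/Tween 80. Calliper volumes three times weekly; body weight and clinical signs monitored.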

[11] = Toxicity in immunodeficient nude mouse model xenografted with high alert medicated patient derived human GBM1 cells assessed as body weight change at 50 mg/kg,ip QD for 27 days cotreatment with Temozolomide at 42 mg/kg,po QD for 5 days; format: organism-based; conditions: in vivo, 648 h, time 27 day; method in brief: as §4
[12] = Toxicity in immunodeficient nude mouse model xenografted with high alert medicated patient derived human GBM1 cells assessed as clinical symptoms at 50 mg/kg,ip QD for 27 days cotreatment with Temozolomide at 42 mg/kg,po QD for 5 days; format: organism-based; conditions: in vivo, 648 h, time 27 day; method in brief: as §4
[13] = Antitumor activity in high alert medicated patient derived human GBM1 cells xenografted in immunodeficient nude mouse model assessed as tumor growth inhibition at 20 mg/kg,ip QD cotreatment with Temozolomide at 42 mg/kg,po QD and measured after 11 days; format: functional; conditions: GBM1, 264 h; method in brief: as §4

- IC50 (A549): 733 nM
- Drug uptake [1]: Active
- inhibition [2]: Active
- T1/2 [3]: 25 min
- inhibition [4]: Active
- inhibition (mTORC2 (Homo sapiens)): Dose-Dependent Effect
- remaining at 2 h, 5 µM [7]: 20.2%
- half-life at 5 µM [8]: 51 min
Compound: CC1(C)CCc2c(O)cc(/C=C/c3cc(O)c4c(c3)C[C@@H]3C(C)(C)[C@H](OC=O)CC[C@@]3(C)O4)cc2O1
- Activity (U-87 MG [5]): Dose-Dependent Effect
- Activity (U-87 MG [6]): Dose-Dependent Effect
- Activity [9]: Non-Toxic
- Activity [10]: Non-Toxic
- Activity [11]: Non-Toxic
- Activity [12]: Non-Toxic
- TGDI at 20 mg/kg [13]: 1.75

From ChEMBL document CHEMBL5370602, “Structure-Based Design of a Lead Compound Derived from Natural Schweinfurthins with Antitumor Properties That Target Oxysterol-Binding Protein” (J Med Chem, 2023)
